Laboratory results taken from ChEMBL document CHEMBL1122425, “Synthesis and some pharmacological properties of [4-threonine,7-sarcosine]oxytocin, a peptide with high oxytocic potency, and of [4-threonine,7-N-methylalanine]oxytocin” (1983).

What was measured:
Rattus norvegicus [1] = species on record: Rattus norvegicus; experiment: In vitro for uterotonic activity in the presence of Mg2+ ion by Munsick method; format: functional
Summary of the method: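 Isolated uterus bath contains 0.5 mM Mg2+.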

[2] = Ratio of Oxytocin to Pressor activity; format: functional
Rattus norvegicus [3] = species on record: Rattus norvegicus; experiment: Evaluation of milk ejecting activity; format: functional
Rattus norvegicus [4] = species on record: Rattus norvegicus; experiment: In vitro for uterotonic activity in the absence of Mg2+ ion by Munsick method; format: functional
Rattus norvegicus [5] = experiment: Evaluation of antidiuretic activity against ethanol-anesthetized rats; format: functional, Urine
Summary of the method: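 Rats water-loaded before assay, under ethanol anesthesia.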

[6] = Ratio of Oxytocin to Antidiuretic activity; format: functional, Urine
Rattus norvegicus [7] = species on record: Rattus norvegicus; experiment: Evaluation of vasopressor activity; format: functional

| Compound | Activity (Rattus norvegicus [1]) | Ratio [2] | Activity (Rattus norvegicus [3]) | Activity (Rattus norvegicus [4]) | Activity (Rattus norvegicus [5]) | Ratio [6] | Activity (Rattus norvegicus [7]) |
| --- | --- | --- | --- | --- | --- | --- | --- |
| CC[C@H](C)[C@@H]1NC(=O)[C@H](Cc2ccc(O)cc2)NC(=O)[C@@H](N)CSSC[C@@H](C(=O)N2CCC[C@H]2C(=O)N[C@@H](CC(C)C)C(=O)NCC(N)=O)NC(=O)[C@H](CC(N)=O)NC(=O)[C@H](CCC(N)=O)NC1=O [OXYTOCIN] | 486 U mg-1 | 120 | 474 U mg-1 | 520 U mg-1 | 4 U mg-1 |  |  |
| CC[C@H](C)[C@@H]1NC(=O)[C@@H](Cc2ccc(O)cc2)NC(=O)[C@H](N)CSSC[C@@H](C(=O)N(C)[C@H](C)C(=O)N[C@@H](CC(C)C)C(=O)NCC(N)=O)NC(=O)[C@H](CC(N)=O)NC(=O)[C@@H]([C@H](C)O)NC1=O |  | > 192 |  |  |  |  |  |
| CC[C@H](C)[C@@H]1NC(=O)[C@H](Cc2ccc(O)cc2)NC(=O)[C@@H](N)CSSC[C@@H](C(=O)N2CCC[C@H]2C(=O)N[C@@H](CC(C)C)C(=O)NCC(N)=O)NC(=O)[C@H](CC(N)=O)NC(=O)[C@H]([C@@H](C)O)NC1=O | 719 U mg-1 |  | 543 U mg-1 | 923 U mg-1 | 1.8 U mg-1 | 510 | 0.43 U mg-1 |
| CC[C@H](C)[C@@H]1NC(=O)[C@@H](Cc2ccc(O)cc2)NC(=O)[C@H](N)CSSC[C@@H](C(=O)N(C)CC(=O)N[C@@H](CC(C)C)C(=O)NCC(N)=O)NC(=O)[C@H](CC(N)=O)NC(=O)[C@@H](CCC(N)=O)NC1=O |  | > 1310 |  |  |  |  |  |
| CC[C@H](C)[C@@H]1NC(=O)[C@H](Cc2ccc(O)cc2)NC(=O)[C@@H](N)CSSC[C@@H](C(=O)N(C)CC(=O)N[C@@H](CC(C)C)C(=O)NCC(N)=O)NC(=O)[C@H](CC(N)=O)NC(=O)[C@H]([C@@H](C)O)NC1=O | 1561 U mg-1 |  | 731 U mg-1 | 1173 U mg-1 | 0.037 U mg-1 | 31700 | <0.5 U mg-1 |
| CC[C@H](C)[C@@H]1NC(=O)[C@@H](Cc2ccc(O)cc2)NC(=O)[C@H](N)CSSC[C@@H](C(=O)N(C)CC(=O)N[C@@H](CC(C)C)C(=O)NCC(N)=O)NC(=O)[C@H](CC(N)=O)NC(=O)[C@@H]([C@H](C)O)NC1=O |  | > 2350 |  |  |  |  |  |
| CC[C@H](C)[C@@H]1NC(=O)[C@@H](Cc2ccc(O)cc2)NC(=O)[C@H](N)CSSC[C@@H](C(=O)N(C)[C@H](C)C(=O)N[C@@H](CC(C)C)C(=O)NCC(N)=O)NC(=O)[C@H](CC(N)=O)NC(=O)[C@@H](CCC(N)=O)NC1=O |  | > 177 |  |  |  |  |  |
| CC[C@H](C)[C@@H]1NC(=O)[C@@H](Cc2ccc(O)cc2)NC(=O)[C@H](N)CSSC[C@@H](C(=O)N2CCC[C@@H]2C(=O)N[C@@H](CC(C)C)C(=O)NCC(N)=O)NC(=O)[C@H](CC(N)=O)NC(=O)[C@@H]([C@H](C)O)NC1=O |  | 2150 |  |  |  |  |  |
| CC[C@H](C)[C@@H]1NC(=O)[C@H](Cc2ccc(O)cc2)NC(=O)[C@@H](N)CSSC[C@@H](C(=O)N(C)CC(=O)N[C@@H](CC(C)C)C(=O)NCC(N)=O)NC(=O)[C@H](CC(N)=O)NC(=O)[C@H](CCC(N)=O)NC1=O | 609 U mg-1 |  | 564 U mg-1 | 459 U mg-1 | 0.18 U mg-1 | 2550 | <0.35 U mg-1 |
| CC[C@H](C)[C@@H]1NC(=O)[C@H](Cc2ccc(O)cc2)NC(=O)[C@@H](N)CSSC[C@@H](C(=O)N(C)[C@@H](C)C(=O)N[C@@H](CC(C)C)C(=O)NCC(N)=O)NC(=O)[C@H](CC(N)=O)NC(=O)[C@H]([C@@H](C)O)NC1=O | 219 U mg-1 |  | 243 U mg-1 | 115 U mg-1 | 0.047 U mg-1 | 2450 | <0.6 U mg-1 |
| CC[C@H](C)[C@@H]1NC(=O)[C@H](Cc2ccc(O)cc2)NC(=O)[C@@H](N)CSSC[C@@H](C(=O)N(C)[C@@H](C)C(=O)N[C@@H](CC(C)C)C(=O)NCC(N)=O)NC(=O)[C@H](CC(N)=O)NC(=O)[C@H](CCC(N)=O)NC1=O | 184 U mg-1 |  | 402 U mg-1 | 62 U mg-1 | 0.12 U mg-1 | 516 | <0.35 U mg-1 |
